Measurements gathered from unrelated publications.
EGFR L858R/T790M: Epidermal growth factor receptor (EGFR, Homo sapiens, UniProt P00533, L858R/T790M)
EGFR: Epidermal growth factor receptor (EGFR, Homo sapiens, UniProt P00533)
EGFR G719C: Epidermal growth factor receptor (EGFR, Homo sapiens, UniProt P00533, G719C)
EGFR T790M: Epidermal growth factor receptor (EGFR, Homo sapiens, UniProt P00533, T790M)
EGFR del752-759: Epidermal growth factor receptor (EGFR, Homo sapiens, UniProt P00533, del752-759)
EGFR G719S: Epidermal growth factor receptor (EGFR, Homo sapiens, UniProt P00533, G719S)
EGFR del747-752/P753S: Epidermal growth factor receptor (EGFR, Homo sapiens, UniProt P00533, del747-752/P753S)
EGFR del746-750: Epidermal growth factor receptor (EGFR, Homo sapiens, UniProt P00533, del746-750)

| SMILES | target | observed | technique | tested at | remaining binding [%] |
| --- | --- | --- | --- | --- | --- |
| CN1CCN(c2ccc(Nc3nccc(-c4cccc([N+](=O)[O-])c4)n3)cc2C(F)(F)F)CC1 | EGFR L858R/T790M | binding |  | 10 µM | 29 |
| COc1cnc(Nc2cccc(S(N)(=O)=O)c2)nc1N1CCN(c2ccccc2)CC1 | EGFR | binding | competition with immobilised ligand | 1 µM | 100 |
| CN(C)c1nccc(-c2cnn3ncccc23)n1 | EGFR G719C | binding |  | 1 µM | 100 |
| Nc1ncc2c(n1)-c1c([nH]c3ccc(C#CC4CC4)cc13)CCCC2 | EGFR G719C | binding | competition with immobilised ligand | 1 µM | 91 |
| CNCc1ccccc1-c1csc([C@H](C)Nc2nc(C)nc3cc(OC)c(OC)cc23)c1 | EGFR G719C | cell-free assay | competition with immobilised ligand | 1 µM | 85 |
| O=C(Nc1c[nH]nc1C(=O)NC1CCNCC1)c1cc(F)cc(F)c1 | EGFR T790M | binding | competition with immobilised ligand | 1 µM | 100 |
| CN1CCN(c2ccc(Nc3nccc(-c4ccccc4)n3)cc2C(F)(F)F)CC1 | EGFR del752-759 | binding |  | 10 µM | 100 |
| C[C@H](c1ccc(F)cc1)N(Cc1cccc(C(=O)O)c1)C(=O)c1cnc2ccccc2c1 | EGFR G719S | cell-free assay | competition with immobilised ligand | 1 µM | 100 |
| COc1ccnn2ncc(-c3ccnc(N(C)C)n3)c12 | EGFR del752-759 | binding |  | 1 µM | 86 |
| c1cncc(-c2cccc(Nc3nccc(NC4CCCCC4)n3)c2)c1 | EGFR del747-752/P753S | binding | competition with immobilised ligand | 10 µM | 42 |
| CN(C)c1ncc(F)c(-c2cnn3ncccc23)n1 | EGFR G719C | binding |  | 1 µM | 86 |
| O=C(NCC1CCOCC1)c1n[nH]cc1NC(=O)c1c(F)cccc1F | EGFR T790M | binding | competition with immobilised ligand | 1 µM | 93 |
| CCN1CCN(Cc2ccc(C(=O)Nc3ccc(C)c(Oc4ccc5c(c4)CC(=O)N5)c3)cc2C(F)(F)F)CC1 | EGFR del747-752/P753S | binding | competition with immobilised ligand | 1 µM | 100 |
| O=C(NCCCN1CCOCC1)c1ccc(Nc2nccc(-c3cc4ccccc4s3)n2)cc1 | EGFR G719C | binding | competition with immobilised ligand | 1 µM | 99 |
| COc1cnc(Nc2cccc(S(N)(=O)=O)c2)nc1N1CCN(c2ccccc2)C(=O)C1 | Epidermal growth factor receptor (EGFR, Homo sapiens, UniProt P00533, A750P/del747-749) | binding | competition with immobilised ligand | 1 µM | 92 |
| O=C(c1ccc(Nc2ncc(Cl)c(-c3ccc(Cl)s3)n2)cc1)N1CCC(N2CCCC2)CC1 | Epidermal growth factor receptor (EGFR, Homo sapiens, UniProt P00533, L858R) | binding | competition with immobilised ligand | 1 µM | 72 |

| SMILES | target | observed | technique | tested at | remaining binding [%] |
| --- | --- | --- | --- | --- | --- |
| COc1ncc2cc3ccccc3nc2c1C#N | EGFR | cell-free assay | competition with immobilised ligand | 5 µM | 94 |
| F[C@@H]1CCN(c2nccc(-c3cnn4ncccc34)n2)C1 | EGFR | binding |  | 1 µM | 91 |
| O=C(NCCCN1CCOCC1)c1ccc(Nc2ncc(Cl)c(-c3ccc(Cl)s3)n2)cc1 | EGFR del752-759 | binding | competition with immobilised ligand | 1 µM | 92 |
| CCC(=O)N[C@H]1CC[C@@H](C(=O)N(C)c2ccc(-c3nc4ccccc4o3)cc2)C1 | EGFR del746-750 | cell-free assay | competition with immobilised ligand | 1 µM | 78 |
| C[C@@H]1CCN(c2nccc(-c3cnn4ncccc34)n2)C1 | EGFR | binding |  | 1 µM | 100 |
| FC(F)(F)c1ccc2c(c1)nc(-c1cccnc1)n2C1CC1 | EGFR G719S | cell-free assay | competition with immobilised ligand | 1 µM | 93 |
| CNC(=O)[C@@H]1CC[C@@H](n2c(-c3ccc4cnccc4c3)nc3ccc(C(=O)NCc4cccc(C(N)=O)c4)cc32)C1 | EGFR del746-750 | binding | competition with immobilised ligand | 1 µM | 90 |
| CS(=O)(=O)N1CCCC(NC(=O)[C@H](CCC2CCCCC2)NC(=O)c2ccc(CNc3ncnc4c3nnn4-c3ccccc3)cc2)C1 (stereo partly shown) | EGFR del747-752/P753S | cell-free assay | competition with immobilised ligand | 0.1 µM | 66 |
| CC1CCCN1c1nccc(-c2cnn3ncccc23)n1 (stereo not shown) | Epidermal growth factor receptor (EGFR, Homo sapiens, UniProt P00533, L861Q) | binding |  | 1 µM | 100 |
| N#Cc1ccc(Nc2ccc3[nH]c(=O)[nH]c3c2)c(Cl)c1 | EGFR del752-759 | cell-free assay | competition with immobilised ligand | 1 µM | 100 |
| CN(CCCC(F)(F)F)c1nccc(-c2cnn3ncccc23)n1 | EGFR del752-759 | binding |  | 1 µM | 85 |
| C[C@@H]1CN(c2cc(-c3n[nH]c4ccc(OC5(C)CC5)cc34)ncn2)C[C@H](C)O1 | EGFR G719S | cell-free assay | competition with immobilised ligand | 0.1 µM | 59 |
| O=C(c1ccc(Nc2ncc(Cl)c(-c3cc4ccccc4s3)n2)cc1)N1CCC(N2CCCC2)CC1 | EGFR del746-750 | binding | competition with immobilised ligand | 1 µM | 79 |
| NS(=O)(=O)c1cc(NC(=O)Cc2ccccc2)ccc1Oc1cccc(Cl)c1 | EGFR L858R/T790M | cell-free assay | competition with immobilised ligand | 1 µM | 75 |
| O=C(c1ccc(Nc2nccc(-c3cc4ccccc4s3)n2)cc1)N1CCC(N2CCCC2)CC1 | EGFR | binding | competition with immobilised ligand | 1 µM | 97 |
